Measured values reported in ChEMBL document CHEMBL2086229, “Synthesis and biological activities of 4-substituted pyrrolo[2,3-a]carbazole Pim kinase inhibitors” (Eur J Med Chem, 2012).
Calls of active or inactive are those of the source. No cut-off for these calls is given here.

What was measured:
[1] = Antiproliferative activity against human fibroblasts after 48 hrs by resazurin reduction test; format: cell-based; details: Fibroblast
Procedure, shortened: (§1)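 Cells kept as monolayers in Glutamax MEM with Earle's salts, 10% fetal calf serum, sodium pyruvate, non-essential amino acids and gentamicin, 37 °C, 5% CO2. Seeded at 5 × 10³ cells/well, adhered 16 h, then given drug from 20 mM DMSO stock for 48 h continuously. Resazurin (25 μg/mL, 1 h, 37 °C) fluorescence read at ex 530/em 590 nm. IC50 taken from concentration–survival curve versus control wells, blank subtracted.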

[2] = molecular target: T1, Serine/threonine-protein kinase pim-1 (Homo sapiens, UniProt P11309); assay: Inhibition of human Pim1 using RSRHSSYPAGT as substrate assessed as residual activity at 10 uM
Target sequence in this assay (P11309 whole entry, looked up): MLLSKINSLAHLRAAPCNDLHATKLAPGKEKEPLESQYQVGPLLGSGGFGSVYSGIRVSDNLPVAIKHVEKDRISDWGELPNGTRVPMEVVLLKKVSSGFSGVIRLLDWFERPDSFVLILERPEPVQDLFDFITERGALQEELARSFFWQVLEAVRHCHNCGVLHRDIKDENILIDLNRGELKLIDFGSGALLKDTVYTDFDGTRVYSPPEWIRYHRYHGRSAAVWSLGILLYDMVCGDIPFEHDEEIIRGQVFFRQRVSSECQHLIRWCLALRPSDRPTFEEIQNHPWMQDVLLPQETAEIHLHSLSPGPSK

[3] = molecular target: T1, Serine/threonine-protein kinase pim-1; assay: Inhibition of human Pim1 using RSRHSSYPAGT as substrate assessed as residual activity at 1 uM
Target sequence in this assay (P11309 whole entry, looked up): as above

[4] = molecular target: Serine/threonine-protein kinase pim-2 (Homo sapiens) (UniProt Q9P1W9); assay: Inhibition of human Pim2 using RSRHSSYPAGT as substrate assessed as residual activity at 10 uM
[5] = molecular target: Serine/threonine-protein kinase pim-2 (Homo sapiens) (UniProt Q9P1W9); assay: Inhibition of human Pim2 using RSRHSSYPAGT as substrate assessed as residual activity at 1 uM
[6] = molecular target: T2, Serine/threonine-protein kinase pim-3 (Homo sapiens, UniProt Q86V86); assay: Inhibition of human Pim3 using RSRHSSYPAGT as substrate assessed as residual activity at 10 uM
[7] = molecular target: T2, Serine/threonine-protein kinase pim-3; assay: Inhibition of human Pim3 using RSRHSSYPAGT as substrate assessed as residual activity at 1 uM
PA-1 [8] = assay: Antiproliferative activity against human PA1 cells assessed as growth inhibition at 1 uM after 48 hrs by resazurin reduction test; format: functional, cell-based
Procedure, shortened: (§2)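 PA1 and PC3 cells seeded at 5 × 10³ per well, adhered 16 h, then exposed 48 h continuously to a single drug concentration (1 or 10 μM) from 20 mM DMSO stock. Growth read by resazurin reduction (25 μg/mL, 1 h, 37 °C), fluorescence ex 530/em 590 nm, as survival relative to control wells after blank subtraction.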

PA-1 [9] = assay: Antiproliferative activity against human PA1 cells assessed as growth inhibition at 10 uM after 48 hrs by resazurin reduction test; format: functional, cell-based; procedure, shortened: as §2
PC-3 [10] = assay: Antiproliferative activity against human PC3 cells assessed as growth inhibition at 1 uM after 48 hrs by resazurin reduction test; format: functional, cell-based; procedure, shortened: as §2
PC-3 [11] = assay: Antiproliferative activity against human PC3 cells assessed as growth inhibition at 10 uM after 48 hrs by resazurin reduction test; format: functional, cell-based; procedure, shortened: as §2
[12] = molecular target: T2, Serine/threonine-protein kinase pim-3; assay: Inhibition of human Pim3 using RSRHSSYPAGT as substrate
PA-1 [13] = assay: Antiproliferative activity against human PA1 cells after 48 hrs by resazurin reduction test; format: functional, cell-based; procedure, shortened: as §1
PC-3 [14] = assay: Antiproliferative activity against human PC3 cells after 48 hrs by resazurin reduction test; format: functional, cell-based; procedure, shortened: as §1
DU-145 = assay: Antiproliferative activity against human DU145 cells after 48 hrs by resazurin reduction test; format: functional, cell-based; procedure, shortened: as §1
[15] = molecular target: T1, Serine/threonine-protein kinase pim-1; assay: Inhibition of human Pim1 using RSRHSSYPAGT as substrate
Target sequence in this assay (P11309 whole entry): as the sequence (P11309 whole entry, looked up) above

Sequence of Serine/threonine-protein kinase pim-2 (Homo sapiens) (Q9P1W9 whole entry, looked up): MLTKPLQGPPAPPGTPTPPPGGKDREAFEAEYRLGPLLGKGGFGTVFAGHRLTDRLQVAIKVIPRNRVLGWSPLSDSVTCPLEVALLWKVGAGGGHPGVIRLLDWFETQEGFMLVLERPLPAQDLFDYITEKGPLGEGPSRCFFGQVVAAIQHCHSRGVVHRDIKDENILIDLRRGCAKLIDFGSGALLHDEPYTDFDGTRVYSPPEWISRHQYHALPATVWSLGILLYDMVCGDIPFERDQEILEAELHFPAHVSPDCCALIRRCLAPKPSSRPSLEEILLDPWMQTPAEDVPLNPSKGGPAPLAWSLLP

Row | Activity [2] | Activity [3] | Activity [4] | Activity [5] | Activity [6] | Activity [7] | IC50 [12] | IC50 [15] | IC50 (PC-3 [14]; PC-3, 48 h) | IC50 (DU-145; DU-145, 48 h) | SMILES | IC50 [1] | growth inhibition (GI) (PA-1 [8]) | growth inhibition (GI) (PA-1 [9]) | growth inhibition (GI) (PC-3 [10]) | growth inhibition (GI) (PC-3 [11]) | growth inhibition (GI) (PA-1 [13]) | growth inhibition (GI) (PC-3 [14]) | growth inhibition (GI) (DU-145) | IC50 (PA-1 [13]; PA-1, 48 h)
1 | 70% | 90% | 93% | 100% | 65% | 101% |  |  |  |  | O=C(O)c1cc2c3ccccc3[nH]c2c2[nH]ccc12 |  | inactive | inactive | inactive | inactive |  |  |  | 
2 | 87% | 103% | 89% | 101% | 55% | 103% |  |  |  |  | Nc1cccc2[nH]c3c(cc(C(=O)O)c4cc[nH]c43)c12 |  | inactive | inactive | inactive | inactive |  |  |  | 
3 | 15% | 57% | 75% | 95% | 24% | 47% | 0.5 µM | 3 µM | 6 µM | > 50 µM | COC(=O)c1cc2c3ccccc3[nH]c2c2[nH]ccc12 | 8 µM |  |  |  |  |  |  |  | 27 µM

The remaining lines, values behind:

Row | SMILES | Activity [2] | Activity [3] | Activity [4] | Activity [5] | Activity [6] | Activity [7] | IC50 [12] | IC50 [15] | IC50 (PC-3 [14]; PC-3, 48 h) | IC50 (DU-145; DU-145, 48 h) | IC50 [1] | growth inhibition (GI) (PA-1 [8]) | growth inhibition (GI) (PA-1 [9]) | growth inhibition (GI) (PC-3 [10]) | growth inhibition (GI) (PC-3 [11]) | growth inhibition (GI) (PA-1 [13]) | growth inhibition (GI) (PC-3 [14]) | growth inhibition (GI) (DU-145) | IC50 (PA-1 [13]; PA-1, 48 h)
4 | O=Cc1c[nH]c2c1ccc1c3ccccc3[nH]c12 |  |  |  |  |  |  |  |  |  |  | 21 µM |  |  |  |  |  |  |  | 
5 | COC(=O)c1cc2c([nH]c3cccc(N)c32)c2[nH]ccc12 | 39% | 90% | 77% | 93% | 16% | 40% | 0.41 µM |  |  |  |  |  |  |  |  | inactive | inactive | inactive | 
